From PubChem
Arrestin-AP2 inh – blocks beta-arrestin peptide binding to AP2 adaptin. AID 504490. inhibition, % at 10 µM. FITC-arrestin peptide / GST-AP2 beads, flow cytometry; AP2 beta2 appendage carries R879A mutation. actives 0.31% (n = 340,000);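 active = inhibition above a set limit, near 3 SD of compounds lacking own fluorescence, cut at about 54% in these data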;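 note: plate controls were DMSO wells for no effect and 5 µM unlabelled arrestin peptide for full effect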
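System: GST-AP2 R879A glutathione beads. Medium: PBS with 0.05% Tween 20 and 0.1% BSA. Also added: FITC-arrestin peptide, 50 nM. Incubation: 12 min plus 1 h, RT. Measured by: high-throughput flow cytometry of beads, ex 488, em 535 nm. Evaluation: percent drop in bead-associated FITC signal.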
PolyA inh – inhibitors of polyadenylation in S. cerevisiae | S. cerevisiae SKY197-pL101 polyadenylation reporter, beta-gal luminescence; efflux-impaired pdr1/pdr3 knockout yeast; score 100 = 6 SD above DMSO | activity score, % at 12 µM | actives 0.02% (n = 300,000);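 active = lowest replicate activity score at least 50, where 100 means six control SD above control mean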;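 note: yeast exposed to compound for 9 h at 30 °C; higher score means more reporter readthrough which indicates perturbed polyadenylation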
A3G deaminase – APOBEC3G (human) deaminase inhibition | Q9HC16 | AID 493012 | inhibition, % at 20 µM | recombinant A3G, ssDNA deamination FAM/TAMRA fluorescence | actives 0.28% (n = 330,000);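 active = inhibition of at least 40% at 20 µM, with no more than 30% in the related APOBEC3A deaminase screen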;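 note: plate controls were DMSO wells with A3G for no effect and wells lacking A3G enzyme for full effect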
Target sequence (Q9HC16 whole entry, looked up): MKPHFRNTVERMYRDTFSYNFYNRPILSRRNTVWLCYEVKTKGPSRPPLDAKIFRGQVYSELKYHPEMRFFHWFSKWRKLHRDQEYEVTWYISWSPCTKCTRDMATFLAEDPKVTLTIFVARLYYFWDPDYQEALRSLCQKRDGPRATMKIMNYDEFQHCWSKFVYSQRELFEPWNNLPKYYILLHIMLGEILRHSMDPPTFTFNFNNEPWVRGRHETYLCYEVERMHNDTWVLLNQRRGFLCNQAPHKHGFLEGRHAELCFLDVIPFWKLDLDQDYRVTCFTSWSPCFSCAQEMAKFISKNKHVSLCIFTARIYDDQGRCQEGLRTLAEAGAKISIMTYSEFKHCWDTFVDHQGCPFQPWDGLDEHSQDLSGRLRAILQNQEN
AHR act – activates the human aryl hydrocarbon receptor; P35869; AHR-responsive luciferase reporter cells, luminescence; activation, % at 5 µM; actives 2.5% (n = 320,000); in the data active = activation above about 47%;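 note: 0% = vehicle wells and 100% = reference agonist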
APOBEC3A inh – inhibitors of human APOBEC3A DNA deaminase. recombinant A3A, FAM/TAMRA ssDNA deamination fluorescence. actives 0.41% (n = 330,000). AID 493011. P31941. inhibition, % at 20 µM;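 active = at least 40% inhibition at 20 µM here, with at most 30% in a related deaminase screen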;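 note: plate controls were A3A with DMSO for no effect and wells lacking A3A enzyme for full effect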
UCH37 inh – blocks the human deubiquitinase UCH37 | Q9Y5K5 | purified proteasome/UCH37, Ub-AMC cleavage fluorescence | inhibition, % (concentration not given with the values) | actives 0.33% (n = 330,000) | AID 588478;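 active = mean inhibition over replicate wells above about 20%, limit read from the data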;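 note: 0% = compound-free wells with enzyme and 100% = wells lacking proteasome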
Target sequence (Q9Y5K5 whole entry, looked up): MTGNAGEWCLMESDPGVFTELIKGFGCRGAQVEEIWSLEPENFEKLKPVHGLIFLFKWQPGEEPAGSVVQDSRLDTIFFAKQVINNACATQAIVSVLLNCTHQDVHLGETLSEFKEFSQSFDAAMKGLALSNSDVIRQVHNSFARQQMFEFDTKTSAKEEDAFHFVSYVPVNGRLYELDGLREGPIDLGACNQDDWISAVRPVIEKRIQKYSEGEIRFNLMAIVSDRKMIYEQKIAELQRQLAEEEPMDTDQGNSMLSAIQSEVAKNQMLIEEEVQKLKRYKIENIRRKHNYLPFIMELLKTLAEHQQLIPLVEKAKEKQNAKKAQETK
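Material: Human UCH37 enzyme supplied as purified proteasome complex | Schedule: 30 min compound-proteasome preincubation then 25 min substrate reaction, room temperature | Detection: AMC fluorescence from Ub-AMC cleavage, excitation 355 nm, emission 460 nm | Benchmarks: Wells without proteasome as full block, compound-free enzyme plus substrate as uninhibited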
A3A conf – confirmation of human APOBEC3A DNA deaminase inhibitors; shares compounds with APOBEC3A inh; recombinant A3A, ssDNA deaminase UDG fluorescence assay; inhibition, % at 20 µM; actives 63% (n = 1,400); AID 493151;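 active = inhibition reaching a set limit, 80% of the first screen's cutoff, at 20 µM in any replicate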;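 note: plate controls were DMSO wells with A3A for no effect and wells lacking A3A enzyme for full effect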
UDG A3A counter – UDG inhibition in APOBEC3A counter-screen | shares compounds with APOBEC3A inh | UDG counterscreen, FAM/TAMRA uracil oligo fluorescence | inhibition, % at 20 µM | 1,000 tested, under 10 active | AID 504714; call rule not given here
The depositor's hits bear a star; . = not tested or not shown. Shown are actives, neighbours in structure and some others; about 3.4% of the full set was active somewhere.

SMILES | Arrestin-AP2 inh | PolyA inh | A3G deaminase | AHR act | APOBEC3A inh | UCH37 inh | A3A conf | UDG A3A counter
NC(=N[N+](=O)[O-])N1CCN(C(=O)c2ccc(Cl)cc2)CC1 | . | . | . | . | . | 2 | . | .
O=P(Nc1c(Cl)cccc1Cl)(c1ccccc1)c1nc2c(s1)CCCC2 (configuration not stated) | -1 | -7 | -8 | -1 | -2 | -2 | . | .
Cc1cc(O)c2c(c1)C(=O)C13C(=C2O)C(=O)[C@H]2[C@@H](O)[C@@H]1[C@H]1[C@H](O)[C@@H]3C(=O)C3=C(O)c4c(O)cc(C)cc4C(=O)C312 (some centres not stated) | 5 | . | 4 | -1 | 11 | 28* | . | .
C[N+]1(CC(COCc2ccccc2)OC(=O)Cc2ccccc2)CCOCC1 (configuration not stated) | -7 | 14 | 18 | 2 | 41* | 3 | 69* | 1
COc1ccc2[nH]cc(CCN=C(N)N)c2c1 | 10 | 4 | 14 | 28 | 54* | 0 | 28* | -2
C=Cc1ccc(Cn2c(C(=O)O)c(C=O)c3ccccc32)cc1 | -24 | -4 | 5 | 4 | 74* | 0 | 17 | .
CCN(CC)c1ccc(/C=C2/C(=O)NC(=O)N(Cc3ccco3)C2=O)cc1 | 4 | 14 | 36 | 2 | 65 | 5 | . | .
CC(C)[N+](C)(CCC(C(N)=O)(c1ccccc1)c1ccccc1)C(C)C | -2 | 24 | 15 | 0 | 68* | 2 | 83* | 3
C#C[C@@]1(O)CCC2C3CCC4=CC(=NOCC(=O)NC(C(=O)O)C(C)O)CC[C@]4(C)C3CC[C@@]21C (some centres not stated) | . | . | . | . | . | 4 | . | .
O=C1NC(=O)N(c2ccc3c(c2)OCO3)C(=O)/C1=C\c1ccc(-c2ccccc2C(=O)O)o1 | -7 | 6 | 26 | 4 | 76* | 1 | 65* | -2
C(=NN1CCCCCC1)c1c[nH]c2ccccc12 | -18 | . | . | . | . | 1 | . | .
O=Cc1cn(Cc2ccccc2F)c2ccccc12 | -13 | -29 | 14 | -4 | 45* | 0 | 28 | .
C[N+](C)(C)c1ccccc1 | -6 | -5 | 14 | -2 | 70* | 0 | 78* | -2
C[N+]1(C)[C@@H]2CC[C@H]1CC(OC(=O)C(c1ccccc1)c1ccccc1)C2 (some centres not stated) | -13 | -4 | 21 | 0 | 46* | 2 | 61* | .
COc1cc2c(cc1O)C[C@H]1NCCc3cc4c(c-2c31)OCO4 | 0 | -6 | 19 | 9 | 61* | -4 | 34* | .
C[C@@H]1CC2(CCCC[N+]2(C)C)C[C@H]1C | -5 | 3 | 28 | 1 | 81* | 2 | 68* | -2
CC(C)(C#CCCCCC#CC(C)(C)[N+](C)(C)C)[N+](C)(C)C | . | 13 | 14 | 2 | 51* | . | 46* | .
CC(C)(C)NC(=S)N=C(N)N[N+](=O)[O-] | . | . | . | . | . | 3 | . | .
COc1cccc(Oc2coc3cc(OC(=O)N(C)C)ccc3c2=O)c1 | 9 | 5 | -5 | -1 | 99* | 1 | 6 | 1
CCC[N+]12CCC(CC1)C(=C(c1ccccc1)c1ccccc1)C2 | 7 | 12 | -10 | -1 | -6 | -1 | . | .
CCN(CC)P(c1n(C)cc[n+]1C)N(CC)CC | 14 | 3 | 11 | 9 | 62* | 3 | 65* | -1
O=C1NC(=O)N(CCc2ccc(F)cc2)C(=O)/C1=C/c1ccco1 | -8 | -6 | 27 | 2 | 74* | 1 | 52* | 6
COc1ccc(CN2C(=O)NC(=O)/C(=C\c3ccco3)C2=O)cc1 | 6 | -15 | 26 | 1 | 47* | 3 | 62* | 2
Cc1cccc(CN2CCCC(C(=O)c3ccc4c(c3)OCO4)C2)n1 (configuration not stated) | 35 | 2 | -3 | 8 | 1 | 0 | . | .
Cc1cc(/C=C2/C(=O)NC(=O)N(c3ccc(Br)cc3)C2=O)c(C)n1C | 5 | 8 | 4 | 26 | -6 | -1 | . | .
SMILES | Arrestin-AP2 inh | PolyA inh | A3G deaminase | AHR act | APOBEC3A inh | UCH37 inh | A3A conf | UDG A3A counter
O=[N+]([O-])c1cc(S(=O)(=O)c2ccc(O)c([N+](=O)[O-])c2)ccc1O | -7 | -5 | 14 | 0 | 70* | 6 | 84* | 1
CC1=CC2C=C(C)C(C)C3C(CC(C)C)NC(=O)C23C(=O)C=CC(O)C(O)CC1 (configuration not stated) | . | . | . | . | . | 4 | . | .
COc1ccc2c3c1OC1C(O)C=CC4C(C2)[N+](C)(C)CCC341 (configuration not stated) | 0 | -14 | 16 | 0 | 71* | 4 | 51* | .
CCCCCCC[n+]1ccc(-c2cc[n+](CCCCCCC)cc2)cc1 | 14 | -4 | 28 | 4 | 58* | 7 | 75* | -2
CC12CN3CCN(CC(C3)C1=NNC(N)=O)C2 | . | . | . | . | . | 3 | . | .
C[N+]1(CC2COC(c3ccco3)O2)CCCCC1 (configuration not stated) | 6 | 17 | 25 | 0 | 60* | 1 | 66* | -1
CN(C)c1ccc(/C=C2/C(=O)NC(=O)N(Cc3ccco3)C2=O)cc1 | 1 | 25 | 20 | 0 | 60* | 2 | 39* | -4
Cc1cc(/C=C2\C(=O)NC(=O)N(c3cccc(F)c3)C2=O)c(C)n1-c1cc(C(=O)O)cc(C(=O)O)c1 | -5 | -6 | 29 | 4 | 70* | 6 | 53* | 7
CN(C)C(=O)Oc1ccc2c(=O)c(Oc3ccccc3Br)coc2c1 | 4 | -1 | 1 | -3 | -2 | 4 | . | .
CNc1cc(N2CCNCC2)ccc1[N+](=O)[O-] | -1 | 5 | -2 | 1 | -1 | 9 | . | .
O=C1NC(=O)N(c2ccc3c(c2)OCO3)C(=O)/C1=C/c1ccc(N2CCCCC2)o1 | 7 | 5 | 6 | -2 | 7 | 0 | . | .
CCOC(=O)c1c(N=CC2C(=O)NC(=S)NC2=O)sc2c1CCC2 | . | . | . | . | . | 4 | . | .
CC(=O)O[C@@H]1C=C[C@](C)(O)C[C@@H](C)CC=C[C@H]2[C@H](O)C(C)=C(C)[C@H]3[C@H](Cc4ccccc4)NC(=O)[C@@]123 | . | . | . | . | . | 3 | . | .
C=C1[C@@H](C)[C@H]2[C@H](Cc3ccccc3)NC(=O)[C@]23OC(=O)C=C[C@H](O)CCC[C@@H](C)CC=C[C@H]3[C@@H]1O | . | . | . | . | . | 1 | . | .
CC1CCCC=CC2CC(O)CC2C(O)C=CC(=O)O1 (configuration not stated) | . | . | . | . | . | -1 | . | .
COc1cc(C=NNP(=S)(c2ccccc2)c2ccccc2)ccc1O | . | . | . | . | . | 2 | . | .
CCC(=NCc1ccc2c(c1)OCO2)c1c(O)n(C)c(=O)n(C)c1=O | 1 | -5 | 1 | 27 | 1 | 4 | . | .
COc1ccc(C(=O)O)cc1OC | -5 | . | . | . | . | . | . | .
